Eight compounds from ChEMBL document CHEMBL5338796, “Discovery of a Selective and Orally Bioavailable FGFR2 Degrader for Treating Gastric Cancer” (J Med Chem, 2023) can be followed below.

One may read the bioavailability as the share of a dose that reaches the circulation, judged against a reference dose that is usually intravenous. A higher bioavailability goes with good availability. Broadly, the IC50 is the midpoint of a concentration-inhibition curve. What is called DC50 is the concentration at which degradation of the target reaches its halfway point.

For data set [1], the target named is T1, Protein cereblon/Fibroblast growth factor receptor 2 (Homo sapiens, UniProt P21802+Q96SW2). Briefly: PROTAC activity at CRBN/FGFR2 in human KATO III stomach cancer cell line assessed as FGFR2 degradation by measuring FGFR2 expression level at 15 uM measured for 6 hrs by Western blotting analysis. Format: cell-based.
Target sequence in this assay (P21802 22-821 limits assumed): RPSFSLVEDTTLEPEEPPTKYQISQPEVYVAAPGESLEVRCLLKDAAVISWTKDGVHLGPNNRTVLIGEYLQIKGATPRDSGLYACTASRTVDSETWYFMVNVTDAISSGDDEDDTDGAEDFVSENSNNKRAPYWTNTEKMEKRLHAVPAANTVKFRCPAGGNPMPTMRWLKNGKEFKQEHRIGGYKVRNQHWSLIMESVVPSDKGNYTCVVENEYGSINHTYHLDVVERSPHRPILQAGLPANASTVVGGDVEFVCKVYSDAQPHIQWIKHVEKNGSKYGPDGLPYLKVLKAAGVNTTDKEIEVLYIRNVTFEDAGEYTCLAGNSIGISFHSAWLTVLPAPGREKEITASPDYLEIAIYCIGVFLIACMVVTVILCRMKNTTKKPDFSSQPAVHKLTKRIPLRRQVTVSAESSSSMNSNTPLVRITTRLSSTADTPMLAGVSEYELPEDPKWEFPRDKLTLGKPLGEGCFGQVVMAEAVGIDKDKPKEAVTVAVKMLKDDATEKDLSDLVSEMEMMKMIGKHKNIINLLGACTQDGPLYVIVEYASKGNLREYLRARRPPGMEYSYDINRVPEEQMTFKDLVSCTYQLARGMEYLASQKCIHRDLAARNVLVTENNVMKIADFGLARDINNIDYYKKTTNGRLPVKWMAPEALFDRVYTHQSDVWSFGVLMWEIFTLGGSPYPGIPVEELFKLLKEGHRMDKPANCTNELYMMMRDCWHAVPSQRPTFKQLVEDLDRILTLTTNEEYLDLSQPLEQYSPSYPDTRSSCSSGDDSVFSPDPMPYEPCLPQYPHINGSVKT
Target sequence in this assay (Q96SW2 whole entry partner): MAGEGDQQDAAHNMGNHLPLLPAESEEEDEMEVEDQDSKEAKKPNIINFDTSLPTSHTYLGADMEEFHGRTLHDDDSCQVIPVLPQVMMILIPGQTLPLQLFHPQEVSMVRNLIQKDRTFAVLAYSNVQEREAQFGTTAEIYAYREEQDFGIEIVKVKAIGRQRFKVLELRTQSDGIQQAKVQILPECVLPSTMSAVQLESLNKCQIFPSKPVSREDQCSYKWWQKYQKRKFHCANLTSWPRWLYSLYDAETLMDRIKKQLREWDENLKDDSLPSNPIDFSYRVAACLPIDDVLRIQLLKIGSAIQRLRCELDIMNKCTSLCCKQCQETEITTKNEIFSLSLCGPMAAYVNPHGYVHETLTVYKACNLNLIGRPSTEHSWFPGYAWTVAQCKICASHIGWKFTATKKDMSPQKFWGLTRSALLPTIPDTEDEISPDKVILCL
Data set [2] has as its target T1, Protein cereblon/Fibroblast growth factor receptor 2. Description: PROTAC activity at CRBN/FGFR2 in human KATO III stomach cancer cell line assessed as FGFR2 degradation by measuring FGFR2 expression level at 100 to 500 nM measured for 6 hrs by Western blotting analysis. The class given is cell-based. Particulars: dose 100-500 nM. In a few lines: (§1)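 KATO III cells treated 6 h across 0.5–10,000 nM (DMSO stock, final DMSO below 0.5%); FGFR2 immunoblotted, quantified as FGFR2/β-actin ratio normalized to DMSO-treated cells, three independent biological experiments; DC50 and Dmax derived from the curve.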
Target sequence in this assay (P21802 22-821 limits assumed): as the sequence (P21802 22-821 limits assumed) above
Target sequence in this assay (Q96SW2 whole entry partner): as the sequence (Q96SW2 whole entry partner) above

For data set [3] the target is unchanged. Briefly: PROTAC activity at CRBN/FGFR2 in human KATO III stomach cancer cell line assessed as FGFR2 degradation by measuring FGFR2 expression level at 500 nM measured for 6 hrs by Western blotting analysis relative to control. The class given is cell-based. In a few lines:
as §1
Target sequence in this assay (P21802 22-821 limits assumed): as the sequence (P21802 22-821 limits assumed) above
Target sequence in this assay (Q96SW2 whole entry partner): as the sequence (Q96SW2 whole entry partner) above

Data set [4] in a line: Oral bioavailability in mouse at 10 mg/kg. Format: ADME, organism-based. As to conditions: in vivo.
Data set [5] relates to KATO III stomach cancer cell line. Description: Antiproliferative activity against human KATO III stomach cancer cell line assessed as reduction in cell viability measured for 72 hrs by celltiter-glo reagent based assay. The class given is functional. In a few lines: (§2)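 Cancer lines KATO III, SNU16, NCI-H716, NCI-H1975, MV-4-11 and HEK293T treated 72 h; antiproliferative IC50 given as mean ± s.d. from three independent biological experiments.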
For orientation: In ATP-based viability assays light output follows the ATP content of the culture.

In data set [6] the test system is SNU-16. Briefly: Antiproliferative activity against human SNU-16 cells assessed as reduction in cell viability measured for 72 hrs by celltiter-glo reagent based assay. The class given is functional. Particulars: SNU-16, 72 h. In a few lines:
as §2

Data set [7] concerns NCI-H716. Briefly: Antiproliferative activity against human NCI-H716 cells assessed as reduction in cell viability measured for 72 hrs by celltiter-glo reagent based assay. The class given is functional. As to conditions: NCI-H716, 72 h. In a few lines: as §2
The test system of data set [8] is SNU-16. Description: Antitumor activity against human SNU-16 cells xenografted in BALB/c nude mouse assessed as tumor growth inhibition at 20 mg/kg, po administered for 15 days and measured on day 2. As to conditions: SNU-16, 48 h, time 2 day, read-out: TGI. Format: functional. In a few lines:
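Female BALB/c nude mice, 5 weeks old (20–22 g), s.c. right-flank SNU-16 implants, randomized by body weight into groups (n = 5) once tumours reached 50–100 mm3. Dosing 20 mg/kg/day intragastric in 0.5% CMC-Na for 15 d; vehicle controls. Tumour width and length measured every 2 days; tumours harvested 4 h after last dose and lysates immunoblotted for pFGFR, FGFR2, pPLCγ, pErk.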
A general note: In xenograft studies the graft and the host belong to different species.

In data set [9] the target is T1, Protein cereblon/Fibroblast growth factor receptor 2. Description: PROTAC activity at CRBN/FGFR2 in human KATO III stomach cancer cell line assessed as FGFR2 degradation measured for 6 hrs by immunoblot analysis. Format: cell-based. In a few lines: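 KATO III cells treated for 6 h at the stated concentrations, added from 10 mM DMSO stocks (final DMSO below 0.5%). Cells were washed with PBS and lysed in 2× loading buffer, then run on SDS-PAGE and blotted to PVDF. Anti-FGFR2 was applied overnight at 4 °C, with ECL detection. FGFR2 was expressed as FGFR2/β-actin, normalized to DMSO-treated cells, from three independent biological experiments.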
On the technique in general: A western blot detects proteins with antibodies after separation by electrophoresis.
Target sequence in this assay (P21802 22-821 limits assumed): as the sequence (P21802 22-821 limits assumed) above
Target sequence in this assay (Q96SW2 whole entry partner): as the sequence (Q96SW2 whole entry partner) above

The test system of data set [10] is NCI-H1975. Briefly: Antiproliferative activity against human NCI-H1975 cells assessed as reduction in cell viability measured for 72 hrs by celltiter-glo reagent based assay. Format: functional. As to conditions: NCI-H1975, 72 h. In a few lines: as §2
The test system of data set [11] is MV4-11. Description: Antiproliferative activity against human MV4-11 cells assessed as reduction in cell viability measured for 72 hrs by celltiter-glo reagent based assay. The class given is functional. Particulars: MV4-11, 72 h. In a few lines: as §2
Data set [12] can be described thus: Antiproliferative activity against human HEK293T cells assessed as reduction in cell viability measured for 72 hrs by celltiter-glo reagent based assay. Format: toxicity, HEK-293T. In a few lines: as §2
The target in data set [13] is T1, Protein cereblon/Fibroblast growth factor receptor 2. Description: PROTAC activity at CRBN/FGFR2 in human KATO III stomach cancer cell line assessed as FGFR2 degradation by measuring FGFR2 expression level measured for 6 hrs by Western blotting analysis. The class given is cell-based. In a few lines: as §1
Target sequence in this assay (P21802 whole entry): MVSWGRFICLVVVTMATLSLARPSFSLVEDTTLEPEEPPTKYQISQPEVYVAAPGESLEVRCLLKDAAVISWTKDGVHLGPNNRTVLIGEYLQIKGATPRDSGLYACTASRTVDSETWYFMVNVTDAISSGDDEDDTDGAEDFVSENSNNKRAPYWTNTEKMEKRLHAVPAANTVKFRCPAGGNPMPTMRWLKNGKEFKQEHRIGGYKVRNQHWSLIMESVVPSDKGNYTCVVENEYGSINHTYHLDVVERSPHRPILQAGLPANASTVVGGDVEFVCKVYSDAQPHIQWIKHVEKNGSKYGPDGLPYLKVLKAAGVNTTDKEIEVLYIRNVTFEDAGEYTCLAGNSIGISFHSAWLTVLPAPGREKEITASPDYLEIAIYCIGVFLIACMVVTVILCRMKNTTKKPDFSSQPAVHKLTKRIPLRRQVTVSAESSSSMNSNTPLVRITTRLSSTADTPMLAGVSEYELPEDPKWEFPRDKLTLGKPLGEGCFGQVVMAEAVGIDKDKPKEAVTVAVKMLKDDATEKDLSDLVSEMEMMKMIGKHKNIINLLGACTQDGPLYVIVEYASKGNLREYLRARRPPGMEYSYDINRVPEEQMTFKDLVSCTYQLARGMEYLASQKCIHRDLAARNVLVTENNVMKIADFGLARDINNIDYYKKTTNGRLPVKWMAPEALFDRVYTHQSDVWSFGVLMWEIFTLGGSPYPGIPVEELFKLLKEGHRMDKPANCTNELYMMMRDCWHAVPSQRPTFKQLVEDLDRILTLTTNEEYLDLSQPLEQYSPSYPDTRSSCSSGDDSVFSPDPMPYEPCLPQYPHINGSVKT
Target sequence in this assay (Q96SW2 whole entry): as the sequence (Q96SW2 whole entry partner) above

Each structure is given as a SMILES string. Active and inactive are the calls of the source. No cut-off for these calls is given here. Bounds are passed on as bounds.

For `COc1cc(OC)c(Cl)c(NC(=O)N(C)c2cc(Nc3ccc(N4CCN(CC(=O)NCCOCCOCCNC(=O)C5CCN(c6ccc7c(c6)C(=O)N(C6CCC(=O)NC6=O)C7=O)CC5)CC4)cc3)ncn2)c1Cl` (centres undefined), the result in data set [1] was inactive.

With `COc1cc(OC)c(Cl)c(NC(=O)N(C)c2cc(Nc3ccc(N4CCN(C(=O)CCCCCCCCCCCNc5cccc6c5C(=O)N(C5CCC(=O)NC5=O)C6=O)CC4)cc3)ncn2)c1Cl` (centres undefined), the outcome in data set [2] was inactive.

Regarding `COc1cc(OC)c(Cl)c(NC(=O)N(C)c2cc(Nc3ccc(N4CCN(C(=O)CCCCCCCNc5cccc6c5C(=O)N(C5CCC(=O)NC5=O)C6=O)CC4)cc3)ncn2)c1Cl` (centres undefined), the Activity in data set [3] (DEGRADER) turned out to be 40%.

With `COc1cc(OC)c(Cl)c(NC(=O)N(C)c2cc(Nc3ccc(N4CCN(CC(=O)N[C@H](C(=O)N5C[C@H](O)C[C@H]5C(=O)N[C@@H](C)c5ccc(-c6scnc6C)cc5)C(C)(C)C)CC4)cc3)ncn2)c1Cl`, the bioavailability in data set [4] was determined as 0.2%.

With `CCN1CCN(c2ccc(Nc3cc(N(C)C(=O)Nc4c(Cl)c(OC)cc(OC)c4Cl)ncn3)cc2)CC1` [INFIGRATINIB], the IC50 in data set [5] was determined as 0.0603 µM; in [6], 0.0954 µM; in data set [7] it was 0.0659 µM. In [8], the inhibition in vivo at 20 mg/kg stood at 53.7%.

For the compound `COc1cc(OC)c(Cl)c(NC(=O)N(C)c2cc(Nc3ccc(N4CCN(C(=O)C5CCN(c6ccc7c(c6)C(=O)N(C6CCC(=O)N(C)C6=O)C7=O)CC5)CC4)cc3)ncn2)c1Cl` (centres undefined), in data set [9], the result was inactive. In addition, the IC50 was 0.497 µM in [5]; 0.108 µM in data set [6]; 0.0995 µM in data set [7]; above 10 µM in data set [10]; above 10 µM in data set [11]. Also, the IC50 at 72 h in [12] is above 10 µM.

Regarding `COc1cc(OC)c(Cl)c(NC(=O)N(C)c2cc(Nc3ccc(N4CCN(CC(=O)NCCCCCNc5cccc6c5C(=O)N(C5CCC(=O)NC5=O)C6=O)CC4)cc3)ncn2)c1Cl` (centres undefined), the Activity in data set [3] was determined as 66%; in data set [3] (DEGRADER), 20%. Further, the DC50 in data set [13] is 0.0415 µM.

`COc1cc(OC)c(Cl)c(NC(=O)N(C)c2cc(Nc3ccc(N4CCN(CC(=O)NCCNc5cccc6c5C(=O)N(C5CCC(=O)NC5=O)C6=O)CC4)cc3)ncn2)c1Cl` (centres undefined): the result in data set [2] was inactive.
